In ChEMBL document CHEMBL1914346, “Discovery and synthesis of novel substituted benzocoumarins as orally active lipid modulating agents” (Bioorg Med Chem Lett, 2011) one finds Activity and inhibition data, which are given here for 12 compounds.

The structures appear in SMILES notation.

The subject of data set [1] is Syrian golden hamster. Kind of data set: Antidyslipidemic activity in high fat diet-fed dyslipidemic syrian golden hamster model assessed as decrease in serum triglyceride level at 10 mg/kg, po administered once daily for 7 days relative to vehicle treated control. The data set is classed as functional, Mesocricetus auratus. On the set-up: scale not given: the % may be the effect or the level left. The procedure, abridged: (§1)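 Male Golden Syrian hamsters, 12 weeks old, 110 ± 10 g, eight per group, fed high-fat diet plus fructose daily on days 1–10. Oral dosing once daily on days 4–10 in 0.1% gum acacia; HFD-fed vehicle animals served as controls. After the last dose, retro-orbital blood was taken into EDTA and plasma lipids were measured enzymatically on an autoanalyzer. Results are % change versus HFD controls; t-test/ANOVA, p<0.05.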

For data set [2], the system named is Syrian golden hamster. Kind of data set: Antidyslipidemic activity in high fat diet-fed dyslipidemic syrian golden hamster model assessed as decrease in serum total cholesterol level at 10 mg/kg, po administered once daily for 7 days relative to vehicle treated control. The data set is classed as functional, Mesocricetus auratus. On the set-up: scale not given: the % may be the effect or the level left. The procedure, abridged: as §1

Data set [3] relates to Syrian golden hamster. Kind of data set: Antidyslipidemic activity in high fat diet-fed dyslipidemic syrian golden hamster model assessed as increase in serum HDL level at 10 mg/kg, po administered once daily for 7 days relative to vehicle treated control. The data set is classed as functional, Mesocricetus auratus. An outline of the steps:
as §1

For data set [4], the system named is Syrian golden hamster. Kind of data set: Antidyslipidemic activity in high fat diet-fed dyslipidemic syrian golden hamster model assessed as decrease in serum LDL level at 10 mg/kg, po administered once daily for 7 days relative to vehicle treated control. The data set is classed as functional, Mesocricetus auratus. On the set-up: scale not given: the % may be the effect or the level left. An outline of the steps: as §1

The subject of data set [5] is Syrian golden hamster. Kind of data set: Antidyslipidemic activity in high fat diet-fed dyslipidemic syrian golden hamster model assessed as increase in serum ratio of serum HDL/total cholesterol level at 10 mg/kg, po administered once daily for 7 days relative to vehicle treated control. The data set is classed as functional, Mesocricetus auratus. An outline of the steps:
as §1

Data set [6] is described as follows: Antioxidant activity assessed as trolox equivalent by TEAC assay. The data set is classed as functional.
For data set [7], the system named is Syrian golden hamster. Kind of data set: Toxicity in syrian golden hamster. The data set is classed as organism-based, Mesocricetus auratus. Conditions: in vivo. An outline of the steps: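 HFD-fed male Golden Syrian hamsters, eight per group, dosed orally at 10 mg/kg once daily for 7 days in 0.1% gum acacia. Body weight was recorded daily and food intake was monitored, then compared with HFD vehicle controls.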

Data set [8] deals with Syrian golden hamster. Kind of data set: Antidyslipidemic activity in high fat diet-fed dyslipidemic syrian golden hamster model assessed as decrease in serum triglyceride level at 25 mg/kg, po administered once daily for 7 days relative to vehicle treated control. The data set is classed as functional, Mesocricetus auratus. On the set-up: scale not given: the % may be the effect or the level left. The procedure, abridged: as §1

Data set [9] has as its system Syrian golden hamster. Kind of data set: Antidyslipidemic activity in high fat diet-fed dyslipidemic syrian golden hamster model assessed as decrease in serum total cholesterol level at 25 mg/kg, po administered once daily for 7 days relative to vehicle treated control. Type of data set: functional, Mesocricetus auratus. Also noted: scale not given: the % may be the effect or the level left. The procedure, abridged:
as §1

Data set [10] concerns Syrian golden hamster. Kind of data set: Antidyslipidemic activity in high fat diet-fed dyslipidemic syrian golden hamster model assessed as increase in serum HDL level at 25 mg/kg, po administered once daily for 7 days relative to vehicle treated control. Type of data set: functional, Mesocricetus auratus. An outline of the steps: as §1
Data set [11] relates to Syrian golden hamster. Kind of data set: Antidyslipidemic activity in high fat diet-fed dyslipidemic syrian golden hamster model assessed as decrease in serum LDL level at 25 mg/kg, po administered once daily for 7 days relative to vehicle treated control. The data set is classed as functional, Mesocricetus auratus. On the set-up: scale not given: the % may be the effect or the level left. An outline of the steps: as §1

The test system of data set [12] is Syrian golden hamster. Kind of data set: Antidyslipidemic activity in high fat diet-fed dyslipidemic syrian golden hamster model assessed as increase in serum ratio of HDL/total cholesterol level at 25 mg/kg, po administered once daily for 7 days relative to vehicle treated control. The data set is classed as functional, Mesocricetus auratus. The procedure, abridged: as §1

Data set [13] concerns the target T1, 3-hydroxy-3-methylglutaryl-coenzyme A reductase (Homo sapiens) (UniProt P04035).
T1 sequence (whole entry): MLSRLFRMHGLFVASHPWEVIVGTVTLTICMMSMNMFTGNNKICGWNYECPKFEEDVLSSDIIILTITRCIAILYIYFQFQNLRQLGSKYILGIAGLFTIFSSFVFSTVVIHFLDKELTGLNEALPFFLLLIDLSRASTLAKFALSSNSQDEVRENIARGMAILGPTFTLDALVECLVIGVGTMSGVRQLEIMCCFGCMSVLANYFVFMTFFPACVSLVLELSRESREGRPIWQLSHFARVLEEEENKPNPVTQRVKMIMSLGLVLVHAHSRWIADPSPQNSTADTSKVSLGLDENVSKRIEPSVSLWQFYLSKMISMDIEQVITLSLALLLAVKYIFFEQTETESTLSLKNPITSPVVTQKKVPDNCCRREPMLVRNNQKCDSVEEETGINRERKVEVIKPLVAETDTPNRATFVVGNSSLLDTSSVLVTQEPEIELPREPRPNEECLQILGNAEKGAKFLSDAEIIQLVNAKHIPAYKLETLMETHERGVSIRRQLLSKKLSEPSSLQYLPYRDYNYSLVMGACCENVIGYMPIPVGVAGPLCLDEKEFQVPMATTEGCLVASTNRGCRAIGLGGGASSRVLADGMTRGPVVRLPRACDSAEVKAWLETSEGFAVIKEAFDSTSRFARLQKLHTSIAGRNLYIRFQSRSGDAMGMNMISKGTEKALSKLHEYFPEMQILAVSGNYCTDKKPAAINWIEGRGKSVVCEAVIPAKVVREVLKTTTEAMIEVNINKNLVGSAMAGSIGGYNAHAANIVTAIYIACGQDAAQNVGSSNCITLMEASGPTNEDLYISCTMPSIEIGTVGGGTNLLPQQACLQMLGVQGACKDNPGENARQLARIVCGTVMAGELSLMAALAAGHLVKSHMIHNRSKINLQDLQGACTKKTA
Kind of data set: Inhibition of HMG-CoA reductase using HMG-CoA as substrate at 5 uM. The procedure, abridged: (§2)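 HMG-CoA reductase kit assay using supplied HMGR enzyme, HMG-CoA substrate, NADPH and assay buffer. Test concentrations were 5, 10, 25, 50 and 100 µM, with % inhibition recorded at each.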

For data set [14], the target named is T1, 3-hydroxy-3-methylglutaryl-coenzyme A reductase (Homo sapiens). Kind of data set: Inhibition of HMG-CoA reductase using HMG-CoA as substrate at 10 uM. An outline of the steps:
as §2

For data set [15] the target is unchanged. Kind of data set: Inhibition of HMG-CoA reductase using HMG-CoA as substrate at 25 uM. An outline of the steps:
as §2

Data set [16] has the same target. Kind of data set: Inhibition of HMG-CoA reductase using HMG-CoA as substrate at 50 uM. The procedure, abridged: as §2
For data set [17] the target is unchanged. Kind of data set: Inhibition of HMG-CoA reductase using HMG-CoA as substrate at 100 uM. The procedure, abridged: as §2
For data set [18], the system named is Syrian golden hamster. Kind of data set: Antidyslipidemic activity in high fat diet-fed dyslipidemic syrian golden hamster model assessed as decrease in serum HDL level at 10 mg/kg, po administered once daily for 7 days relative to vehicle treated control. Also noted: scale not given: the % may be the effect or the level left. Type of data set: functional, Mesocricetus auratus. The procedure, abridged:
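Male Golden Syrian hamsters (12 weeks, 110 ± 10 g) fed high fat diet with fructose daily days 1–10; dosed orally once daily days 4–10 in 0.1% gum acacia vehicle, eight per group. Blood drawn from retro-orbital plexus into EDTA after last dose; plasma HDL-C by enzymatic auto-analyzer. Reported as % change versus vehicle-treated HFD group; t-test/ANOVA, p < 0.05.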

The test system of data set [19] is Syrian golden hamster. Kind of data set: Antidyslipidemic activity in high fat diet-fed dyslipidemic syrian golden hamster model assessed as increase in serum LDL level at 10 mg/kg, po administered once daily for 7 days relative to vehicle treated control. The data set is classed as functional, Mesocricetus auratus. An outline of the steps: as §1

As to `Cc1cc(=O)oc2c3c(ccc12)C(=O)/C(=C/NCCCl)C=C3C=O`, the Activity came out at 47% with Syrian golden hamster [1]; 17% in the data set with Syrian golden hamster [2]; 19% with Syrian golden hamster [3]; 14% in the data set on Syrian golden hamster [4]; 9% in the data set with Syrian golden hamster [5]; 0.38 mM in data set [6]. The Activity entry in the data set on Syrian golden hamster [7] is “Non-toxic”.
For `CC(C)c1c(C(=O)Nc2ccccc2)c(-c2ccccc2)c(-c2ccc(F)cc2)n1CC[C@@H](O)C[C@@H](O)CC(=O)O` [ATORVASTATIN], the Activity is on record as 67% with Syrian golden hamster [1]; 25% in the data set on Syrian golden hamster [2]; 2% in the data set on Syrian golden hamster [3]; 23% in the data set on Syrian golden hamster [4]; 83% with Syrian golden hamster [5].
As to `Cc1cc(=O)oc2c3c(ccc12)C(=O)/C(=C/NC1CCCCC1)C=C3C=O`, the Activity in the data set on Syrian golden hamster [1] came out at 62%; in the data set on Syrian golden hamster [2], 14%; in the data set on Syrian golden hamster [3], 1%; with Syrian golden hamster [4] it was 10%; in the data set with Syrian golden hamster [5], 17%; in data set [6] it was 0.3 mM. Also, in the data set on Syrian golden hamster [7], the Activity result is on record as “Non-toxic”.
As to `CC[C@H](C)C(=O)O[C@H]1C[C@@H](C)C=C2C=C[C@H](C)[C@H](CC[C@@H]3C[C@@H](O)CC(=O)O3)[C@H]21` [LOVASTATIN], the Activity amounted to 29% in the data set with Syrian golden hamster [8]; 9% with Syrian golden hamster [9]; 3% in the data set on Syrian golden hamster [10]; 11% with Syrian golden hamster [11]; 12% in the data set on Syrian golden hamster [12]. Further, the inhibition worked out at 27.5% in data set [13]; 46.7% in data set [14]; 69.1% in [15]; 77.3% in [16]; 84.4% in data set [17].
Consider `Cc1cc(=O)oc2c3c(ccc12)C(=O)/C(=C/NC12CC4CC(CC(C4)C1)C2)C=C3C=O`, for which the Activity is 48% in the data set on Syrian golden hamster [1]; 48% in the data set with Syrian golden hamster [2]; 1% in the data set on Syrian golden hamster [3]; 59% with Syrian golden hamster [4]; 93% in the data set on Syrian golden hamster [5]; 0.99 mM in [6]. For the same compound, in the data set with Syrian golden hamster [7], the Activity result is given as “Non-toxic”.
With `O=C1O[C@H]([C@@H](O)CO)C(O)=C1O`, in data set [6], the Activity was found to be 3.13 mM.
Regarding `Cc1cc(=O)oc2c3c(ccc12)C(=O)/C(=C/NCCCO)C=C3C=O`, the Activity came out at 50% in the data set on Syrian golden hamster [1]; 26% with Syrian golden hamster [2]; 3% in the data set on Syrian golden hamster [3]; 21% with Syrian golden hamster [4]; 39% in the data set on Syrian golden hamster [5]; 1.46 mM in data set [6]. Further, the Activity result with Syrian golden hamster [7] is “Non-toxic”.
On to `COc1cccc(CN/C=C2\C=C(C=O)c3c(ccc4c(C)cc(=O)oc34)C2=O)c1`, for which the Activity worked out at 52% with Syrian golden hamster [1]; 47% in the data set with Syrian golden hamster [2]; 3% with Syrian golden hamster [3]; 59% in the data set with Syrian golden hamster [4]; 93% with Syrian golden hamster [5]; 1.26 mM in data set [6]. In addition, in the data set with Syrian golden hamster [7], the Activity result is recorded as “Non-toxic”.
For the compound `Cc1cc(=O)oc2c3c(ccc12)C(=O)/C(=C/NCC(C)(C)CO)C=C3C=O`, the Activity with Syrian golden hamster [1] worked out at 49%; in the data set on Syrian golden hamster [2], 36%; with Syrian golden hamster [3], 1%; in the data set with Syrian golden hamster [4], 36%; with Syrian golden hamster [5], 61%; in data set [6] it was 1.9 mM. Besides, the Activity result with Syrian golden hamster [7] is “Non-toxic”.
Turning to `Cc1cc(=O)oc2c3c(ccc12)C(=O)/C(=C/NCCBr)C=C3C=O`, the Activity in the data set on Syrian golden hamster [1] is 40%; with Syrian golden hamster [2], 13%; in the data set on Syrian golden hamster [18], 1%; in the data set on Syrian golden hamster [4], 10%; with Syrian golden hamster [5] it was 15%; in data set [6] it was 0.1 mM. Besides, the Activity result in the data set on Syrian golden hamster [7] was “Non-toxic”.
For the compound `Cc1cc(=O)oc2c3c(ccc12)C(=O)/C(=C/Nc1ccccc1O)C=C3C=O`, the Activity with Syrian golden hamster [1] is 42%; in the data set with Syrian golden hamster [2], 3%; with Syrian golden hamster [3], 15%; with Syrian golden hamster [5], 19%; in data set [6], 0.36 mM; in the data set on Syrian golden hamster [7] it was “Non-toxic”. Further, the Activity in the data set with Syrian golden hamster [19] is on record as 12%.
Consider `Cc1cccc(C)c1N/C=C1\C=C(C=O)c2c(ccc3c(C)cc(=O)oc23)C1=O`, for which the Activity was determined as 16% in the data set on Syrian golden hamster [1]; 30% in the data set with Syrian golden hamster [2]; 1% in the data set on Syrian golden hamster [3]; 40% with Syrian golden hamster [4]; 43% in the data set on Syrian golden hamster [5]; 0.99 mM in [6]. Besides, the Activity entry in the data set on Syrian golden hamster [7] is listed as “Non-toxic”.

The term inhibition denotes how much of the control response was suppressed.
